{"source": "ChEMBL document CHEMBL1221266", "about": "“Synthesis and SAR of novel, 4-(phenylsulfamoyl)phenylacetamide mGlu4 positive allosteric modulators (PAMs) identified by functional high-throughput screening (HTS)” (Bioorg Med Chem Lett, 2010)", "key": {"[1]": {"target": "T1, Metabotropic glutamate receptor 4 (Homo sapiens, UniProt Q14833)", "T1 sequence (Q14833 whole entry)": "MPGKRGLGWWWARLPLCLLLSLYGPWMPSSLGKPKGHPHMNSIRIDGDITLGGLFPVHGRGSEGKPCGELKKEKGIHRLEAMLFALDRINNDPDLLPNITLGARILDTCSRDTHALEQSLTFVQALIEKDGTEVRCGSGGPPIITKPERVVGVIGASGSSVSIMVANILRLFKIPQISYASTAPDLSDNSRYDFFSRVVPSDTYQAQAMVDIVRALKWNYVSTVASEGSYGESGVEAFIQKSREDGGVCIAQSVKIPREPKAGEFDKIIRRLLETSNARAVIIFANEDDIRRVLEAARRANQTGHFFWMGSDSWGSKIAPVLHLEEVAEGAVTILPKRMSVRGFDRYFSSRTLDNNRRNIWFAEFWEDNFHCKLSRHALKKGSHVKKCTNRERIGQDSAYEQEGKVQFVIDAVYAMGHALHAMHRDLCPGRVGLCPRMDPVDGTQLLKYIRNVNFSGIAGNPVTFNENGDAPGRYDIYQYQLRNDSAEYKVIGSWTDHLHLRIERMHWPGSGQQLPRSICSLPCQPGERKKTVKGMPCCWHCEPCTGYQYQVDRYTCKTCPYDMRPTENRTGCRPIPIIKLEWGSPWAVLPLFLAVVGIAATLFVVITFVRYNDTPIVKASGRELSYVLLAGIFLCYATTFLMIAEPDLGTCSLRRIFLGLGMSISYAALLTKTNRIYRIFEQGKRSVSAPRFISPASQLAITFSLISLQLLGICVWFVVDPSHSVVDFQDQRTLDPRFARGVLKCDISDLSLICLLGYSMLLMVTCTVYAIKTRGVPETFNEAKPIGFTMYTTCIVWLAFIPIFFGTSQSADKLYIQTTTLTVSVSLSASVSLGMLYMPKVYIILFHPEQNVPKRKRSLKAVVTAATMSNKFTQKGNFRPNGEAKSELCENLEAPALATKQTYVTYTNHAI", "assay": "Positive allosteric modulation of human mGlu4 receptor expressed in CHO cells assessed as potentiation of glutamate-induced calcium mobilization", "type": "functional, cell-based", "procedure,_shortened": "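Human mGlu4 co-expressed with the chimeric G protein Gqi5 in CHO cells. Compounds were tested in the presence of an EC20 glutamate concentration as 1:3 serial dilutions starting at 30 μM. Values are the mean of triplicates run on one day. For % PHCCC, each compound's maximal response was divided by the response to the control PAM PHCCC measured that same day.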"}, "[2]": {"target": "T1, Metabotropic glutamate receptor 4", "assay": "Positive allosteric modulation of human mGlu4 receptor expressed in CHO cells assessed as potentiation of glutamate-induced calcium mobilization relative to PHCCC", "type": "functional, cell-based", "procedure,_shortened": "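Human mGlu4/Gqi5 CHO cells with an EC20 concentration of glutamate; compounds tested in 1:3 serial dilutions from 30 μM, in triplicate on one day. The maximal response elicited by each compound was divided by the response to the control PAM PHCCC measured on the same day.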"}, "[3]": {"assay": "Metabolic stability in human liver microsomes assessed as compound remaining after 60 mins", "type": "ADME, Microsome", "conditions": "read-out: Stability; call rule not given here"}, "[4]": {"assay": "Metabolic stability in rat liver microsomes assessed as compound remaining after 60 mins", "type": "ADME, Microsome", "conditions": "read-out: Stability"}, "[5]": {"target": "T1, Metabotropic glutamate receptor 4", "assay": "Positive allosteric modulation of human mGlu4 receptor expressed in CHO cells assessed as potentiation of glutamate-induced calcium mobilization at > 30 uM", "type": "functional, cell-based"}, "[6]": {"assay": "Fraction unbound in rat plasma", "type": "ADME, cell-free"}, "Homo sapiens": {"species_on_record": "Homo sapiens", "assay": "Fraction unbound in human plasma"}}, "note": "pEC50: −log10 of the molar value.", "data": [{"compound": "O=C(Nc1ccc(S(=O)(=O)Nc2ccccc2Cl)c(Cl)c1)c1ccccn1", "values": [{"measurement": "pEC50", "setting": "[1]", "value": 7.70}, {"measurement": "Emax", "setting": "[2]", "value": 102, "unit": "%"}, {"measurement": "remaining at 1 h", "setting": "[3]", "value": 0.63, "unit": "%"}, {"measurement": "remaining at 1 h", "setting": "[4]", "value": 0.02, "unit": "%"}]}, {"compound": "O=C(Nc1ccc(S(=O)(=O)NC2CCCCC2)cc1)c1ccccn1", "values": [{"measurement": "pEC50", "setting": "[1]", "value": 5.99}, {"measurement": "Emax", "setting": "[2]", "value": 63.1, "unit": "%"}]}, {"compound": "COc1cccc(C(=O)Nc2ccc(S(=O)(=O)Nc3ccccc3Cl)cc2)n1", "values": [{"measurement": "Emax", "setting": "[2]", "value": 8.6, "unit": "%"}, {"measurement": "EC50", "setting": "[5]", "value": "Not Active"}]}, {"compound": "CC1CCN(S(=O)(=O)c2ccc(NC(=O)c3ccccn3)cc2)CC1", "values": [{"measurement": "pEC50", "setting": "[1]", "value": 6.43}, {"measurement": "Emax", "setting": "[2]", "value": 35.8, "unit": "%"}]}, {"compound": "COCCNS(=O)(=O)c1ccc(NC(=O)c2ccccn2)cc1", "values": [{"measurement": "pEC50", "setting": "[1]", "value": "< 5.00"}, {"measurement": "Emax", "setting": "[2]", "value": 22.1, "unit": "%"}]}, {"compound": "O=C(Nc1ccc(S(=O)(=O)Nc2ccccc2)cc1)c1ccccn1", "values": [{"measurement": "pEC50", "setting": "[1]", "value": 6.75}, {"measurement": "Emax", "setting": "[2]", "value": 69.2, "unit": "%"}]}, {"compound": "O=C(Nc1ccc(S(=O)(=O)NCC2CC2)cc1)c1ccccn1", "values": [{"measurement": "pEC50", "setting": "[1]", "value": "< 5.30"}, {"measurement": "Emax", "setting": "[2]", "value": 70.2, "unit": "%"}]}, {"compound": "O=C(Nc1ccc(S(=O)(=O)Nc2ccccc2Cl)cc1)c1ccncn1", "values": [{"measurement": "pEC50", "setting": "[1]", "value": 6.32}, {"measurement": "Emax", "setting": "[2]", "value": 103, "unit": "%"}]}, {"compound": "O=C(Nc1ccc(S(=O)(=O)Cc2ccccc2Cl)cc1)c1ccccn1", "values": [{"measurement": "Emax", "setting": "[2]", "value": 46.3, "unit": "%"}]}, {"compound": "O=C(Nc1ccc(CS(=O)(=O)c2ccccc2Cl)cc1)c1ccccn1", "values": [{"measurement": "pEC50", "setting": "[1]", "value": 5.66}, {"measurement": "Emax", "setting": "[2]", "value": 46.5, "unit": "%"}]}, {"compound": "O=C(Nc1ccc(S(=O)(=O)Nc2ccccc2Cl)cc1Cl)c1ccccn1", "values": [{"measurement": "Emax", "setting": "[2]", "value": 8.1, "unit": "%"}, {"measurement": "EC50", "setting": "[5]", "value": "Not Active"}]}, {"compound": "CN(c1ccccc1Cl)S(=O)(=O)c1ccc(NC(=O)c2ccncn2)cc1", "values": [{"measurement": "pEC50", "setting": "[1]", "value": 6.00}, {"measurement": "Emax", "setting": "[2]", "value": 31.1, "unit": "%"}, {"measurement": "remaining at 1 h", "setting": "[3]", "value": 2.5, "unit": "%"}, {"measurement": "remaining at 1 h", "setting": "[4]", "value": 3.3, "unit": "%"}, {"measurement": "fraction unbound", "setting": "[6]", "value": 0.027}, {"measurement": "fraction unbound", "setting": "Homo sapiens", "value": 0.017}]}, {"compound": "Cc1cc(C)c(NS(=O)(=O)c2ccc(NC(=O)c3ccccn3)cc2)c(C)c1", "values": [{"measurement": "pEC50", "setting": "[1]", "value": 6.80}, {"measurement": "Emax", "setting": "[2]", "value": 60.5, "unit": "%"}, {"measurement": "remaining at 1 h", "setting": "[4]", "value": 25.8, "unit": "%"}, {"measurement": "fraction unbound", "setting": "[6]", "value": 0.003}, {"measurement": "fraction unbound", "setting": "Homo sapiens", "value": 0.001}]}, {"compound": "O=C(Nc1ccc(S(=O)(=O)Nc2cc(F)ccc2F)cc1)c1ccccn1", "values": [{"measurement": "pEC50", "setting": "[1]", "value": 6.49}, {"measurement": "Emax", "setting": "[2]", "value": 87.6, "unit": "%"}]}, {"compound": "O=C(Nc1ccc(S(=O)(=O)Nc2ccccc2Cl)cc1)c1cccc(F)n1", "values": [{"measurement": "pEC50", "setting": "[1]", "value": 6.91}, {"measurement": "Emax", "setting": "[2]", "value": 90, "unit": "%"}]}, {"compound": "COc1ccccc1NS(=O)(=O)c1ccc(NC(=O)c2ccccn2)cc1OC", "values": [{"measurement": "pEC50", "setting": "[1]", "value": 6.88}, {"measurement": "Emax", "setting": "[2]", "value": 112, "unit": "%"}, {"measurement": "remaining at 1 h", "setting": "[3]", "value": 1.3, "unit": "%"}, {"measurement": "remaining at 1 h", "setting": "[4]", "value": 0.05, "unit": "%"}, {"measurement": "fraction unbound", "setting": "[6]", "value": 0.127}, {"measurement": "fraction unbound", "setting": "Homo sapiens", "value": 0.003}]}, {"compound": "CN(c1ccccc1Cl)S(=O)(=O)c1ccc(NC(=O)c2nccs2)cc1", "values": [{"measurement": "pEC50", "setting": "[1]", "value": 6.16}, {"measurement": "Emax", "setting": "[2]", "value": 25.4, "unit": "%"}, {"measurement": "remaining at 1 h", "setting": "[3]", "value": 0.1, "unit": "%"}, {"measurement": "remaining at 1 h", "setting": "[4]", "value": 0.08, "unit": "%"}, {"measurement": "fraction unbound", "setting": "[6]", "value": 0.37}, {"measurement": "fraction unbound", "setting": "Homo sapiens", "value": 0.005}]}, {"compound": "O=C(Nc1ccc(S(=O)(=O)N2CCCC2)cc1)c1ccccn1", "values": [{"measurement": "Emax", "setting": "[2]", "value": 15.4, "unit": "%"}, {"measurement": "EC50", "setting": "[5]", "value": "Not Active"}]}, {"compound": "O=C(Nc1ccc(S(=O)(=O)Nc2ccccc2Cl)cc1)c1ccsc1", "values": [{"measurement": "pEC50", "setting": "[1]", "value": 6.57}, {"measurement": "Emax", "setting": "[2]", "value": 54.2, "unit": "%"}]}, {"compound": "O=C(Nc1ccc(S(=O)(=O)N2CCc3ccccc32)cc1)c1ccccn1", "values": [{"measurement": "Emax", "setting": "[2]", "value": 12, "unit": "%"}, {"measurement": "EC50", "setting": "[5]", "value": "Not Active"}]}, {"compound": "O=C(Nc1ccc(S(=O)(=O)Nc2ccc(Cl)c(C(F)(F)F)c2)cc1)c1ccccn1", "values": [{"measurement": "Emax", "setting": "[2]", "value": 19.5, "unit": "%"}, {"measurement": "EC50", "setting": "[5]", "value": "Not Active"}]}, {"compound": "O=C(Nc1ccc(S(=O)(=O)Nc2ccccc2Cl)cc1)c1ccccn1", "values": [{"measurement": "pEC50", "setting": "[1]", "value": 7.57}, {"measurement": "Emax", "setting": "[2]", "value": 88.2, "unit": "%"}, {"measurement": "remaining at 1 h", "setting": "[3]", "value": 0.02, "unit": "%"}, {"measurement": "remaining at 1 h", "setting": "[4]", "value": 0.02, "unit": "%"}, {"measurement": "fraction unbound", "setting": "[6]", "value": 0.003}, {"measurement": "fraction unbound", "setting": "Homo sapiens", "value": 0.001}]}, {"compound": "O=C(Nc1ccc(S(=O)(=O)Nc2ccc(F)c(Cl)c2)cc1)c1ccccn1", "values": [{"measurement": "Emax", "setting": "[2]", "value": 19.8, "unit": "%"}, {"measurement": "EC50", "setting": "[5]", "value": "Not Active"}]}, {"compound": "O=C(Nc1ccc(S(=O)(=O)Nc2ccccc2F)cc1)c1ccccn1", "values": [{"measurement": "pEC50", "setting": "[1]", "value": 6.69}, {"measurement": "Emax", "setting": "[2]", "value": 91.7, "unit": "%"}]}, {"compound": "O=C(Nc1ccc(S(=O)(=O)Nc2ccccc2Cl)cc1)c1nccs1", "values": [{"measurement": "pEC50", "setting": "[1]", "value": 7.11}, {"measurement": "Emax", "setting": "[2]", "value": 79.4, "unit": "%"}, {"measurement": "remaining at 1 h", "setting": "[3]", "value": 0.84, "unit": "%"}, {"measurement": "remaining at 1 h", "setting": "[4]", "value": 1.2, "unit": "%"}, {"measurement": "fraction unbound", "setting": "[6]", "value": 0.001}, {"measurement": "fraction unbound", "setting": "Homo sapiens", "value": 0.001}]}, {"compound": "Cc1cc(C)c(NS(=O)(=O)c2ccc(NC(=O)c3ccco3)cc2)c(C)c1", "values": [{"measurement": "pEC50", "setting": "[1]", "value": 5.22}, {"measurement": "Emax", "setting": "[2]", "value": 52, "unit": "%"}, {"measurement": "remaining at 1 h", "setting": "[4]", "value": 93.3, "unit": "%"}, {"measurement": "fraction unbound", "setting": "[6]", "value": 0.082}, {"measurement": "fraction unbound", "setting": "Homo sapiens", "value": 0.022}]}, {"compound": "O=C(Nc1ccc(Cl)c(S(=O)(=O)Nc2ccccc2Cl)c1)c1ccccn1", "values": [{"measurement": "pEC50", "setting": "[1]", "value": 6.14}, {"measurement": "Emax", "setting": "[2]", "value": 54.9, "unit": "%"}, {"measurement": "remaining at 1 h", "setting": "[3]", "value": 11.9, "unit": "%"}, {"measurement": "remaining at 1 h", "setting": "[4]", "value": 0.05, "unit": "%"}]}, {"compound": "O=C(Nc1ccc(S(=O)(=O)NC2CCC2)cc1)c1ccccn1", "values": [{"measurement": "pEC50", "setting": "[1]", "value": "< 5.30"}, {"measurement": "Emax", "setting": "[2]", "value": 64.4, "unit": "%"}]}, {"compound": "O=C(Nc1ccc(S(=O)(=O)NC2CC2)cc1)c1ccccn1", "values": [{"measurement": "pEC50", "setting": "[1]", "value": "< 5.00"}, {"measurement": "Emax", "setting": "[2]", "value": 23.7, "unit": "%"}]}]}
